Assay results taken from ChEMBL document CHEMBL4392823, “Potassium channel blocking 1,2-bis(aryl)ethane-1,2-diamines active as antiarrhythmic agents” (Bioorg Med Chem Lett, 2019).

Tests used:
[1] = Renal clearance in dog; type: ADME, Canis lupus familiaris; details: in vivo
[2] = Plasma clearance in dog; type: ADME, Canis lupus familiaris
[3] = biological target: T1, Potassium voltage-gated channel subfamily A member 5 (Homo sapiens, UniProt P22460); test: Inhibition of recombinant human Kv1.5 expressed in CHO cells by IonWork high-throughput electrophysiology assay; type: cell-based
Outline: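 Kv1.5 current recorded in CHO cells by IonWorks HT automated electrophysiology. IC50 is the average of 2 measurements unless n=1 is noted.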

[4] = biological target: Voltage-gated inwardly rectifying potassium channel KCNH2 (Homo sapiens, UniProt Q12809); test: Inhibition of human ERG
[5] = biological target: Potassium voltage-gated channel subfamily E member 1 (Homo sapiens, UniProt P15382); test: Inhibition of IKs (unknown origin)
Cytochrome P450 2D6 = Cytochrome P450 2D6 (Homo sapiens, UniProt P10635); test: Inhibition of CYP2D6 (unknown origin); type: ADME
[6] = Lipophilicity, log D of the compound by chromatographic method; type: physicochemical
Outline: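 Lipophilicity (log D) measured by a chromatographic method.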

[7] = Intrinsic clearance in human liver microsomes; type: ADME, Microsome; details: read-out: CLH
[8] = Stability in human liver microsomes assessed as formation of iminium ions; type: ADME, Microsome
Cytochrome P450 3A4 = Cytochrome P450 3A4 (Homo sapiens, UniProt P08684); test: Drug metabolism in human hepatocytes assessed as CYP3A4-mediated drug metabolism; type: ADME, cell-based
[9] = Drug excretion in dog urine; type: ADME, Canis lupus familiaris; details: read-out: Drug excretion
[10] = biological target: T1, Potassium voltage-gated channel subfamily A member 5; test: Inhibition of Kv1.5 in human atrial myocytes assessed as blockade of Ikur current; type: cell-based
[11] = Dissociation constant, pKa of the compound; type: physicochemical
Oryctolagus cuniculus = test: Antiarrhythmic activity in iv dosed anesthetized rabbit assessed as free compound plasma exposure which prolongs the right atrial effective refractory period by 20 milliseconds measured after 20 mins by electrophysiological analysis; type: functional
Outline: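 Anesthetized rabbits received increasing intravenous infusions of test compound. Right atrial effective refractory period was measured 20 min after each dose. Value is the free plasma exposure giving a 20 ms RAERP prolongation.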

[12] = Cardiotoxicity in dog assessed as blockade of sodium channel by measuring changes in ECG at higher dose; type: toxicity, Canis lupus familiaris; details: in vivo
Canis familiaris = species: Canis familiaris; test: Antiarrhythmic activity in rapid atrial pacing dog model of atrial fibrillation assessed as unbound plasma concentration required to convert atrial fibrillation to sinus rhythm; type: functional, Canis lupus familiaris
Outline: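 Rapid atrial pacing dog model of AF (n=12). Read-out was conversion of AF to sinus rhythm, with the unbound plasma concentration at conversion reported as mean ± spread.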

[13] = biological target: T2, G protein-activated inward rectifier potassium channel 1 (Homo sapiens, UniProt P48549); test: Inhibition of Kir3.1 (unknown origin)
T2 sequence (P48549 whole entry): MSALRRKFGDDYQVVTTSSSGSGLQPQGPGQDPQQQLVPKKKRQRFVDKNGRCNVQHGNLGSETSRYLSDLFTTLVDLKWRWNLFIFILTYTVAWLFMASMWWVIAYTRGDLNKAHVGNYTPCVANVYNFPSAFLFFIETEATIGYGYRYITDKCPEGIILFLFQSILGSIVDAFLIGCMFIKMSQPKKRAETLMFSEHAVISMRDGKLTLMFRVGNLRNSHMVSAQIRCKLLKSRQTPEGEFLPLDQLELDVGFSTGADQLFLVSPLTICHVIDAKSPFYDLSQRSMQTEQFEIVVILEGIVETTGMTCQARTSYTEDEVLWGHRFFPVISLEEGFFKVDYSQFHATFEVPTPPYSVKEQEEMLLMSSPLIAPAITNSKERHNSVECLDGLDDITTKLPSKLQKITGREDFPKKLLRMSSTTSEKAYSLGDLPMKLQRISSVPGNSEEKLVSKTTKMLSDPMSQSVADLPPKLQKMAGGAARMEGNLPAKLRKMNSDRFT

[14] = biological target: T3, G protein-activated inward rectifier potassium channel 4 (Homo sapiens, UniProt P48544); test: Inhibition of Kir3.4 (unknown origin)
T3 sequence (P48544 whole entry): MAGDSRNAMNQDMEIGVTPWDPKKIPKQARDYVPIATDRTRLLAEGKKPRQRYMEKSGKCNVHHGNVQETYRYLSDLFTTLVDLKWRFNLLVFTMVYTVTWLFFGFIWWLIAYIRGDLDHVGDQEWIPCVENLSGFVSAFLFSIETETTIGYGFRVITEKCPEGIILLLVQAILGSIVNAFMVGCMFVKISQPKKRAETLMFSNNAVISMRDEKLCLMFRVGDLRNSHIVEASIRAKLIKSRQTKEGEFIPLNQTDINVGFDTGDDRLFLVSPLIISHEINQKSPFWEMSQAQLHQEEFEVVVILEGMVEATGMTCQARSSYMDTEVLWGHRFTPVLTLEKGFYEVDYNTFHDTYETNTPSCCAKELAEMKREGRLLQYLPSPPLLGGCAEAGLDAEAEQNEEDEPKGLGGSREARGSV

[15] = biological target: T4, A-type voltage-gated potassium channel KCND3 (Homo sapiens, UniProt Q9UK17); test: Inhibition of Kv4.3 (unknown origin)
T4 sequence (Q9UK17 whole entry): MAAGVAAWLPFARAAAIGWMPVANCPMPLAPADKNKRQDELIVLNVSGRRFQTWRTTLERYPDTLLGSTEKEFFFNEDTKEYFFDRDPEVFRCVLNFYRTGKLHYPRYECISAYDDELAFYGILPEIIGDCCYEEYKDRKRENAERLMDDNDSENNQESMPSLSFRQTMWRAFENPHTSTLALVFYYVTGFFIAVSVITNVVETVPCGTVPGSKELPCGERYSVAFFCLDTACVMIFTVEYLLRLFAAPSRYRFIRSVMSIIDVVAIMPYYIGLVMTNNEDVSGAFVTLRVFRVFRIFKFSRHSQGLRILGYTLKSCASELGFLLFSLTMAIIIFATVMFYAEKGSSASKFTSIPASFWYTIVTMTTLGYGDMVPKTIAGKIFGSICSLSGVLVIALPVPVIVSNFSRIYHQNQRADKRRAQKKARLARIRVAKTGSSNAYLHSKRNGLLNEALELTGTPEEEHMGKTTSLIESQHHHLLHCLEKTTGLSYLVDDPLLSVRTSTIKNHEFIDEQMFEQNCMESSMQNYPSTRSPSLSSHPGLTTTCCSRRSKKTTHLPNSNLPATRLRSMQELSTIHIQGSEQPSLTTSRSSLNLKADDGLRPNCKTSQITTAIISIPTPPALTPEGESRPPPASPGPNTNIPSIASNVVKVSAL

hERG (KCNH2) = hERG (KCNH2) (Homo sapiens, UniProt Q12809); test: Inhibition of human ERG at 33 uM relative to control
[16] = biological target: Sodium channel protein type 5 subunit alpha (Homo sapiens, UniProt Q14524); test: Inhibition of Nav1.5 (unknown origin)
[17] = biological target: Voltage-dependent L-type calcium channel subunit alpha-1C (Homo sapiens, UniProt Q13936); test: Inhibition of CaV1.2 (unknown origin)
[18] = Free drug level in rat brain at 2 umol/kg/hr administered for 4 hrs; type: ADME, tissue-based; details: in vivo
Outline: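 Rats received a continuous intravenous infusion at 2 μmol/kg/h for 4 h. Total brain and plasma concentrations were measured at steady state. Free levels were calculated from measured unbound fractions in brain and plasma, and free brain exposure was expressed relative to free plasma exposure.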

[19] = biological target: T5, Glutamate [NMDA] receptor (Homo sapiens) (UniProt Q05586+Q12879+Q13224+O15399+O60391+Q14957+Q8TCU5); test: Inhibition of NMDA receptor glycine binding site (unknown origin) at 10 uM relative to control; type: protein-complex assay
[20] = biological target: T5, Glutamate [NMDA] receptor (Homo sapiens); test: Inhibition of NMDA receptor phencyclidine binding site (unknown origin) at 10 uM relative to control; type: protein-complex assay

T1 sequence (P22460 whole entry): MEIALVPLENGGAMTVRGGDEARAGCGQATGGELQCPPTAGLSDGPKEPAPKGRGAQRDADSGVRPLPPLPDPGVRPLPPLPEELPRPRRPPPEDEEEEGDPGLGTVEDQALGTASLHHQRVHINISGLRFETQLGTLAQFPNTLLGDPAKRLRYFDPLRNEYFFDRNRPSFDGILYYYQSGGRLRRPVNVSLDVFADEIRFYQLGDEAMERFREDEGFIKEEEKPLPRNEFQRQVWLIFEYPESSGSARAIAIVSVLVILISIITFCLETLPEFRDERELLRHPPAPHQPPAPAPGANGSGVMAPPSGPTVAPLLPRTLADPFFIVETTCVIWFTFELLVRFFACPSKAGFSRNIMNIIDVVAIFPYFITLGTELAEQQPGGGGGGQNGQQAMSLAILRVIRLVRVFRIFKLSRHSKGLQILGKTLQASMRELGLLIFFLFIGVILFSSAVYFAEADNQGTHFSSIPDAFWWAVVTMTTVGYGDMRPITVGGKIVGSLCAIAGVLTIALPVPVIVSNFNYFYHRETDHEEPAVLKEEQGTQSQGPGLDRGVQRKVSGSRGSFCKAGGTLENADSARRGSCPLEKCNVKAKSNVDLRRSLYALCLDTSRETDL
Sequence of Cytochrome P450 3A4 (P08684 whole entry): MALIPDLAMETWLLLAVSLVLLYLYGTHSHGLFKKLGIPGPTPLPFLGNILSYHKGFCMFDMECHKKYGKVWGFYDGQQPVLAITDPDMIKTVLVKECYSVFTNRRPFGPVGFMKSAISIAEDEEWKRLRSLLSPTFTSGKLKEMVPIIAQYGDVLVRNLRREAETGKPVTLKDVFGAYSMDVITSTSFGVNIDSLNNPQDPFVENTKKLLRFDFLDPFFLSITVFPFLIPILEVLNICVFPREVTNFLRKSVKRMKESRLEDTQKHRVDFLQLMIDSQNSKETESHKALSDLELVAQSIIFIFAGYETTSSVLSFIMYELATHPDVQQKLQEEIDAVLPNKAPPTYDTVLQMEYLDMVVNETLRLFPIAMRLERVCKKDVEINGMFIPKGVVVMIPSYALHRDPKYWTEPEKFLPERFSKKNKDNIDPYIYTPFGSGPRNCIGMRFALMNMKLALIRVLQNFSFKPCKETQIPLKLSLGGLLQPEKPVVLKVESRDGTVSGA
Sequence of Cytochrome P450 2D6 (P10635 whole entry): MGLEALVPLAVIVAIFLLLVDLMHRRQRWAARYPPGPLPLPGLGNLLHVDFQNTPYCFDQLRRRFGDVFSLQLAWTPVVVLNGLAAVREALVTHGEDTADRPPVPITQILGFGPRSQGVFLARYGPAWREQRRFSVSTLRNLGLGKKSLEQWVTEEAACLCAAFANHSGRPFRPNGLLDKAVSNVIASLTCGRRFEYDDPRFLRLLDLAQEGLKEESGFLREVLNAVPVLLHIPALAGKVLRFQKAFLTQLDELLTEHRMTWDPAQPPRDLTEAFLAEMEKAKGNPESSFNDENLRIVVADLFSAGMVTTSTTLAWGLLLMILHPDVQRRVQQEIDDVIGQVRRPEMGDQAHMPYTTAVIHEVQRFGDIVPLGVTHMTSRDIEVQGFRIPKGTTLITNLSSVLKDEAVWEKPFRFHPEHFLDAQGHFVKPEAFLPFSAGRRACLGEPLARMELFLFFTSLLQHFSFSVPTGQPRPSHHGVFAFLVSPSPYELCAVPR
Sequence of Voltage-gated inwardly rectifying potassium channel KCNH2 (Q12809 whole entry): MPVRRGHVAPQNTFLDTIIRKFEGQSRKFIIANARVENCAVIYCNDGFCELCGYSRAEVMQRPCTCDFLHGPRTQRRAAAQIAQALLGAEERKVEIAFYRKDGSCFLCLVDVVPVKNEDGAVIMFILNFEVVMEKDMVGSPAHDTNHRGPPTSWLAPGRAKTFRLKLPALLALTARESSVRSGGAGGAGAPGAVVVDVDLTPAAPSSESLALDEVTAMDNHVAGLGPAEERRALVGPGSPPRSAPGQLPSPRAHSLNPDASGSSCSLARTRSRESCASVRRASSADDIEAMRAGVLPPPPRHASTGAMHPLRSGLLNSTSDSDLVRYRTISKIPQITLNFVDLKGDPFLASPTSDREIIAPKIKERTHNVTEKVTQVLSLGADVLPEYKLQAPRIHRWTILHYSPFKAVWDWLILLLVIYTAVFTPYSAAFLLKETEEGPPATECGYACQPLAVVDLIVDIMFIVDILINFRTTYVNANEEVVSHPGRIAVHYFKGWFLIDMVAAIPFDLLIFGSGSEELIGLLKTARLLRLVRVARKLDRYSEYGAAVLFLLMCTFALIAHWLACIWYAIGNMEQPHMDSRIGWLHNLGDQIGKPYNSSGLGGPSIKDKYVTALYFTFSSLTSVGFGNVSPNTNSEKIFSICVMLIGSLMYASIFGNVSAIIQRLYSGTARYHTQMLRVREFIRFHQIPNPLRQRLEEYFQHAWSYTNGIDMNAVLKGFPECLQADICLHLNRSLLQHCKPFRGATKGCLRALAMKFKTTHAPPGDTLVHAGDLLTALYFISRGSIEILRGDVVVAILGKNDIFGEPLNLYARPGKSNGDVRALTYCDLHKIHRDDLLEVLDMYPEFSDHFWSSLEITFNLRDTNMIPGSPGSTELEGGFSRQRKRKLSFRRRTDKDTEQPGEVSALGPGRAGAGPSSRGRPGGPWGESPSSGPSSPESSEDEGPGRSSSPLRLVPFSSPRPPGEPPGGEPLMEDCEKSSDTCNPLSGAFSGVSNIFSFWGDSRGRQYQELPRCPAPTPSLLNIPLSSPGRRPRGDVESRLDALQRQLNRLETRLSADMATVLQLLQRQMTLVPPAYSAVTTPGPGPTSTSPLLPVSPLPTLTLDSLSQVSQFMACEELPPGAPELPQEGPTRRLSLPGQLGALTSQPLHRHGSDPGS
Sequence of Sodium channel protein type 5 subunit alpha (Q14524 whole entry): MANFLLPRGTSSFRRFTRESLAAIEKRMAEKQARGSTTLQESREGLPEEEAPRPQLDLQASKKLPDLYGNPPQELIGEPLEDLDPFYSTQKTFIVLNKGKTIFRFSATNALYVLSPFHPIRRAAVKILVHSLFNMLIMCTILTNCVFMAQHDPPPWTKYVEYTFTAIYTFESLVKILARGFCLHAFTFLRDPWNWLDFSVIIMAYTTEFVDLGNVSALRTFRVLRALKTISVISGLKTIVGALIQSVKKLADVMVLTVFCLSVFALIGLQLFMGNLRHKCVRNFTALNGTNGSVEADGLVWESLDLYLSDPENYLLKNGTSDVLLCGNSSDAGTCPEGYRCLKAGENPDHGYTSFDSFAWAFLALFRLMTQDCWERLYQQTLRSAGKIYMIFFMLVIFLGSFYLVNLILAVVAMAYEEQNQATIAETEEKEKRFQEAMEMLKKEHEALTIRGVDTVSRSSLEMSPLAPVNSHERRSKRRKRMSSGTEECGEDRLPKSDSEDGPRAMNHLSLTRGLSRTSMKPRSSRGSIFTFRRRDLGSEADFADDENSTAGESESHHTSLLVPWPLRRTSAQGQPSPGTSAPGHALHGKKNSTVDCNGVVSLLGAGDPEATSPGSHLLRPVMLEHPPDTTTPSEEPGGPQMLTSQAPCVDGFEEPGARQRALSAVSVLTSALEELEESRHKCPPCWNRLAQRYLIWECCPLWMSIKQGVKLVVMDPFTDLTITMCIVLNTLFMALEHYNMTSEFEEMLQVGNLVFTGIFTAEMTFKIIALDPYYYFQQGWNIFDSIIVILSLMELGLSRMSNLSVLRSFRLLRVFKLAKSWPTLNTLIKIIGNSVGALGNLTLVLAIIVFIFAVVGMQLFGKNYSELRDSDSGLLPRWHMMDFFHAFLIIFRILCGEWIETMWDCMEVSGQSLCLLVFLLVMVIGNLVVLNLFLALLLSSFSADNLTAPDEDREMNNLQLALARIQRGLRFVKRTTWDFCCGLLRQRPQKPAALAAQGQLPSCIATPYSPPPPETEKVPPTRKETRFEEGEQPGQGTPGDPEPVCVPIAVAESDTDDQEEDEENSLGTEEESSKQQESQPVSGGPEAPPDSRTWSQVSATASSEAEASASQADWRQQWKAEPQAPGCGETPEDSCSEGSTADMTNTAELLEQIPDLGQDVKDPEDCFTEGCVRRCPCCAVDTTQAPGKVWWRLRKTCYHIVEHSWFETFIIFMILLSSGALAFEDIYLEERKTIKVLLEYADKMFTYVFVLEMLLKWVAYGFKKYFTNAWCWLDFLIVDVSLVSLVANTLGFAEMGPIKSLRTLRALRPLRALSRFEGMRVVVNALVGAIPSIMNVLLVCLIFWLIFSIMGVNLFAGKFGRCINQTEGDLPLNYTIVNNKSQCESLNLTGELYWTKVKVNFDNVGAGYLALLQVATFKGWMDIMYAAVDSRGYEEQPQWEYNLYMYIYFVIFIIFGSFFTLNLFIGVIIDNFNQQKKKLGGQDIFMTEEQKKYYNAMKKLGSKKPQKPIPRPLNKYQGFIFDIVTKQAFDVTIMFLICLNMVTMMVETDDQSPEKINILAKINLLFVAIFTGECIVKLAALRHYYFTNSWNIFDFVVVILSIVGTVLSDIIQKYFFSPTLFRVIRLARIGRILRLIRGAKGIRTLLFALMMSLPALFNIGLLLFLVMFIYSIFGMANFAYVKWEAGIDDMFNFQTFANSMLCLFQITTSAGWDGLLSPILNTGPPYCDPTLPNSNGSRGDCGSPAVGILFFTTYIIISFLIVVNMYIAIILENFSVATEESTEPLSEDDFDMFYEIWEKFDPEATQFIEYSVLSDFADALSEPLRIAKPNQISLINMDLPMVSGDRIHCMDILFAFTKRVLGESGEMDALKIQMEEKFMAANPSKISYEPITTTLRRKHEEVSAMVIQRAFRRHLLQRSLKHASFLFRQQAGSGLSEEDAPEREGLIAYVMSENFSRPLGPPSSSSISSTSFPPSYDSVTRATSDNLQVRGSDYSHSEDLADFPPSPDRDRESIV

| SMILES | CL renal [1] | clearance [2] | IC50 [3] | IC50 [5] | chromatographic logD [6] | microsomal CLint [7] | Drug metabolism (Cytochrome P450 3A4) | dose excreted [9] | further results |
| --- | --- | --- | --- | --- | --- | --- | --- | --- | --- |
| CCCN(CC)[C@H](c1ccccn1)[C@@H](c1ccccn1)N(CC)CCC | 0.7 mL/min/kg | 16 mL/min/kg | 3200 nM | 60 µM | 3.3 | 23 µL/min/mg | Metabolite_Detected | 6.9% | IC50 [4]: > 33 µM; IC50 (Cytochrome P450 2D6): 5.4 µM; Stability [8]: Stable |
| CCCN(CC)[C@H](c1ccccn1)[C@@H](c1cccc(C#N)c1)N(CCOC)C[C@H](C)CO | 2.1 mL/min/kg | 44 mL/min/kg | 4800 nM |  |  |  |  | 4.4% | IC50 [10]: 390 nM |
| CCCN(CCC)[C@H](c1ccccn1)[C@@H](c1ccccn1)N(CCC)CCC |  |  | 220 nM | > 33 µM | 4.6 | 58 µL/min/mg | Metabolite_Detected |  | IC50 (Cytochrome P450 2D6): > 20 µM |
| c1ccc([C@H]([C@H](c2ccccn2)N2CCCCC2)N2CCCCC2)nc1 |  |  | 1400 nM |  | 4.6 | 412 µL/min/mg | Metabolite_Detected |  | pKa [11]: 8.7 |
| CCCN(CC)[C@@H](c1ccccn1)[C@H](c1cccc(C#N)c1)N(CCOC)C[C@@H](C)CO | 1.8 mL/min/kg | 37 mL/min/kg | 7300 nM |  |  |  |  | 4.7% | IC50 [10]: 260 nM |
| c1ccc([C@H]([C@@H](c2ccccc2)N2CCCCC2)N2CCCCC2)cc1 |  |  | 410 nM | 1.4 µM | 4 | 14 µL/min/mg | Metabolite_Detected |  | IC50 [4]: > 33 µM; IC50 (Cytochrome P450 2D6): 0.13 µM; Stability [8]: Unstable |
| CCCN(CC)[C@H](c1ccccn1)[C@@H](c1ccccn1)N(CCOC)C[C@H](C)CO | 2.7 mL/min/kg | 25 mL/min/kg | 10000 nM |  |  |  |  | 11% |  |
| c1ccc([C@@H]([C@H](c2ccccn2)N2CCCCC2)N2CCCCC2)nc1 |  |  | 4800 nM |  | 2.2 | < 5 µL/min/mg | Metabolite_Detected |  | pKa [11]: 10.4 |
| COCCN(C[C@H](C)O)[C@H](c1ccccn1)[C@@H](c1ccccn1)N1C2CCC1CC(OC)C2 (stereo not given in full) | 7.1 mL/min/kg | 25 mL/min/kg | 5600 nM |  |  |  |  | 28% |  |
| CCCN(C[C@H](C)O)[C@H](c1ccccn1)[C@@H](c1ccccn1)N1C2CCCC1CC2 | 0.3 mL/min/kg | 3 mL/min/kg | 3400 nM |  |  |  |  | 12% | Cp(f) (Oryctolagus cuniculus): 0.057 µM; Activity [12]: Toxic |
| c1ccc([C@H]([C@@H](c2ccccn2)N2CCCCC2)N2CCCCC2)nc1 |  |  | 2200 nM | 17 µM | 2.2 | < 5 µL/min/mg | Metabolite_Detected |  | IC50 [4]: > 33 µM; IC50 (Cytochrome P450 2D6): > 20 µM; pKa [11]: 10.4 |
| CCCN(CCC)[C@H](c1ccccn1)[C@@H](c1ccccn1)N(C[C@@H](C)O)C[C@@H](C)O | 5.5 mL/min/kg | 16 mL/min/kg | 2100 nM |  |  |  |  | 19% | Cp(f) (Oryctolagus cuniculus): 0.29 µM |
| CCCN(CCC)[C@H](c1ccccn1)[C@@H](c1ccccn1)N(CCC)C[C@H](O)CO | 0.19 mL/min/kg | 6.1 mL/min/kg | 1700 nM | > 33 µM |  |  |  | 5.1% | IC50 [4]: > 33 µM; IC50 [10]: 60 nM; Cp(f) (Oryctolagus cuniculus): 0.15 µM; Cp(f) (Canis familiaris): 0.48 µM; IC50 [13]: 4.1 µM; IC50 [14]: 4.1 µM; IC50 [15]: 11 µM; inhibition at 33 µM (hERG (KCNH2)): 37%; IC50 [16]: 19 µM; IC50 [17]: > 33 µM; Drug uptake(free) [18]: 4%; inhibition [19]: 13%; inhibition [20]: 14% |
| CCCN(CCC)[C@H](c1ccccn1)[C@@H](c1ccccn1)N(CCOC)C[C@H](C)O | 2.5 mL/min/kg | 21 mL/min/kg | 2700 nM |  |  |  |  | 11% | Cp(f) (Oryctolagus cuniculus): 0.22 µM |
